High-throughput results (PubChem BioAssay)
STAT1 act – activators of IFN-gamma induced STAT1 signaling. AID 932. activation (% of control), % at 5.5 µM. NIH 3T3 STAT1-luciferase reporter, luminescence; 100% = IFN-gamma alone, no compound. 200,000 tested, 2.6% active;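 active means activation above the screen-wide mean activation plus 3 SD, cut at about 130% in these data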;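 further: raw ratio to IFN-gamma control signal so 100% means no change and 0% no light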
STAT1 blocker – STAT1 signaling inhibition; NIH 3T3 STAT1-luciferase reporter, IFN-gamma, luminescence; inhibition, % at 5.5 µM; 200,000 tested, 0.35% active; AID 920;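 active means inhibition above a set limit, the mean inhibition across all tested compounds plus 3 SD, cut at about 34% in these data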;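 further: 0% = IFN-gamma with DMSO and 100% = IFN-gamma with 300 µM nifuroxazide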
STAT3 inh – STAT3 signaling inhibition; U3A cells, IL-6 STAT3-luciferase reporter, luminescence; host cell line lacks STAT1; 190,000 tested, 0.89% active; inhibition, % at 5.5 µM;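 active means inhibition above the mean inhibition across all screened compounds plus 3 SD, cut at about 44% in these data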;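 further: 0% = DMSO only wells and 100% = 100 µM nifuroxazide control wells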
STAT3 act – STAT3 signaling activation; 190,000 tested, 0.91% active; U3A cells, IL-6 STAT3-luciferase reporter, luminescence; 100% = signal with IL-6 EC80 alone; activation (% of control), % at 5.6 µM; AID 871;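 active means activation above the screen-wide mean of compound activation plus 3 SD, cut at about 130% in these data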;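 further: 0% = background luminescence of wells with medium and substrate only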
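Assay system – human STAT1-deficient U3A cells with stable STAT3-luciferase reporter · Also added – IL-6 (33 ng/mL) · Schedule – compound 1 h, then IL-6 6 h at 37 °C · Technique – reporter luminescence signal · Evaluation – % activation versus median of IL-6-stimulated wells · Benchmarks – IL-6-only wells as 100% reference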
APP 5'UTR act – APP 5'UTR luciferase reporter activation; SH-SY5Y APP 5'UTR luciferase reporter, luminescence; zero percent = DMSO vehicle wells; activation, % at 2 µM; 190,000 tested, 1% active; AID 1276;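 active means activation above a set limit, based on mean plus 3 SD of controls, cut at about 140% in these data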
NF-kB expr up – compounds increasing NF-kB expression in human neuronal cells; NF-kB reporter expression; hits give high values; fold change at 12.5 µM; 190,000 tested, 1.6% active; AID 1239; in the data active means fold change above about 3.3
* marks the source's active call; other numbers are inactive results; / = no result shown. Rows were chosen to be rich in hits. Some 4.9% of all compounds tested hit in one or more screens of this group.

SMILES	STAT1 act	STAT1 blocker	STAT3 inh	STAT3 act	APP 5'UTR act	NF-kB expr up
Clc1ccc(-c2cc3ccccc3[nH]2)cc1	131*	-34	1	108	50	2.8
COc1ccccc1-c1nc(-c2ccc(Br)o2)no1	157*	-63	-58	159*	218*	6.7*
COc1ccc(/C(C)=N/Nc2ccc(F)cc2F)c(O)c1	133*	-37	17	92	32	1.2
O=C(/C=C/Nc1ccc(Br)cc1F)c1ccccc1	58	47*	90*	23	140*	1.3
Cc1occc1C(=O)NNC(=S)Nc1ccccc1C(F)(F)F	133*	-36	-4	102	108	0.95
O=C(/C=C\Nc1ccccc1Br)c1ccc2c(c1)OCO2	24	82*	87*	27	148*	6*
CCOC(=O)c1nnn(-c2ccc([N+](=O)[O-])cc2[N+](=O)[O-])c1C	99	1	5	101	-17	0.77
C/C(N)=C(/C#N)C(=O)CSc1nnc(Nc2ccccc2)s1	148*	-50	-9	108	34	1.4
COc1cc(C(=O)Nc2ccc(S(=O)(=O)N3CCOCC3)cc2)c([N+](=O)[O-])cc1OC	89	11	18	88	-12	1.2
O=S(=O)(O)c1nnc2sc3ccccc3n12	99	1	3	100	7	1.4
O=C(O)c1cnc(-c2ccccc2)nc1Sc1ccccc1Cl	103	-3	-40	135*	-12	1
O=C(Nc1ccc(NC(=O)c2ccco2)nc1)c1ccccn1	128	-28	30	78	106	2.8
CS/C(=C/[N+](=O)[O-])Nc1cccc2c1C(C)CC2(C)C (configuration not stated)	95	5	0	103	20	1
CCC(=O)Nc1ccc(OCc2nc3ccccc3s2)cc1	134*	-36	-38	132	216*	4.2*
O=C(c1cn(-c2ccccc2)nc1-c1cccs1)N1CCN(c2ccc(F)cc2)CC1	97	4	6	98	-1	0.78
C=CS(=O)(=O)c1sc(Cl)c(N2CCOCC2)c1[N+](=O)[O-]	129*	-33	16	92	-31	1.1
CC(=O)Nc1ccc(-c2csc(Nc3cc(C)ccn3)n2)cc1	140*	-44	24	88	41	1.1
O=C(CNC(=O)c1ccccc1)OCc1nc2ccccc2s1	139*	-43	-40	136*	55	0.67
O=C(c1cc2nc(-c3ccc(F)cc3)cc(C(F)(F)F)n2n1)N1CCCCC1c1cccnc1 (configuration not stated)	68	35*	57*	55	-7	0.7
Nc1c(C(=O)N2CCCC2)sc2nc3c(cc12)CCCCCC3	147*	-50	-3	104	132	1.8
COC(=O)c1ccccc1OCCCOc1ccc(C=O)cc1OC	134*	-38	-38	130	91	1.2
Cn1c(-c2ccc3c(c2)OCO3)cnc1NCc1ccccc1Cl	140*	-45	20	88	60	2.3
Cc1ccc(OC(C)C(=O)N/N=C/c2ccccn2)cc1 (configuration not stated)	113	-14	-4	105	-10	1
Cc1ccc(-n2c(C)nn(CCOc3ccccc3)c2=O)cc1	134*	-40	-7	110	58	2.2
COc1ccc(N=CC2=C(O)c3ccccc3C2=O)c(OC)c1	33	74*	99*	15	176*	1
SMILES	STAT1 act	STAT1 blocker	STAT3 inh	STAT3 act	APP 5'UTR act	NF-kB expr up
CCC(C)(C(=O)NC1CCCC1)N(Cc1cccs1)C(=O)c1ccc2c(c1)OCO2 (configuration not stated)	93	7	-6	104	7	1
COCCN1C(=O)c2ccccc2C(C(=O)NCCCN2CCCC2)C1c1c[nH]c2ccccc12 (configuration not stated)	95	4	8	96	9	0.97
O=C(CCc1nnc(-c2ccc3c(c2)OCO3)o1)N1CCC(c2ccc(F)cc2)C1 (configuration not stated)	134*	-39	-16	116	50	1.2
Cc1ccccc1-c1nc(-c2cccnc2)no1	139*	-43	-11	112	76	3.7*
COC(=O)Cc1csc(Nc2ccc(F)c(Cl)c2)n1	108	-10	15	94	3	1.1
COc1cccc([C@@H]2Oc3ccc(OC)cc3C(=O)[C@H]2O)c1	98	3	3	95	146*	5.7*
CCOc1ccc(-c2noc(-c3cccnc3)n2)cc1OC	127	-29	10	94	4	1.1
COc1ccc(-c2csc(N(C)C(=O)c3cccs3)n2)cc1	131*	-36	13	92	73	1.5
CCc1nc(C)cn1S(=O)(=O)c1cc(C)c(OC)cc1C	93	7	18	92	8	1
Nc1c(-c2ccccc2)cnn1-c1cccc(C(F)(F)F)c1	143*	-48	3	100	95	2.8
COc1ccc(/C(C)=N/NS(=O)(=O)c2ccccc2)c(OC)c1	102	-4	-1	111	15	0.99
CC1(C2(O)CC(c3ccccc3)ON2)CCCCC1 (configuration not stated)	94	3	-2	102	5	1.1
COC(=O)c1ccc2nc(Nc3nc4ccc(F)cc4s3)sc2c1	43	64*	92*	24	-43	2
COc1ccc(Cl)cc1-n1c(C)ccc1C	100	-1	4	100	1	0.93
Cc1nc2ccccc2n1CC(=O)OCC(=O)NCc1ccccc1	97	2	4	101	12	1.1
Cc1cccc(Nc2ncc3c(n2)CC(C)CC3=O)c1 (configuration not stated)	135*	-38	14	91	34	2.4
COc1ccc(C2CCCN2C(=S)Nc2cccc(Cl)c2C)cc1OC (configuration not stated)	91	9	14	97	4	0.81
Cc1csc(NC(=O)CCCc2cccs2)n1	114	-16	2	102	14	1.8
Cc1ccccc1NC(=O)c1cccc(NC(=O)CCC(=O)O)c1	93	7	16	93	-15	1.1
C/C(CCN1CCCCc2nc(C)c(C)cc21)=N\O[C@H](C)c1cn([C@H](CO)Cc2ccccc2)nn1	104	-5	-7	103	5	0.77
O=C(COC(=O)Cc1ccc(Cl)cc1)Nc1c(F)cccc1F	98	4	6	99	-5	1.3
CCn1c(N2CCN(CC(=O)c3c(C)n(C)c4ccccc34)CC2)nc2c1c(=O)[nH]c(=O)n2C	97	3	12	93	-5	0.68
CC(C)(C)NC(=O)Cn1c(=O)n(CC(=O)NC(C)(C)C)c2ccccc21	101	-2	7	99	-1	1.2
Cc1csc(NC(=O)c2ccc3c(=O)n4c(nc3c2)CCCCC4)n1	121	-23	-1	103	148*	1.9
O=C(Cc1csc(Nc2nc(=S)[nH]c3ccccc23)n1)N1CCN(c2cccc(C(F)(F)F)c2)CC1	92	7	-38	135*	-3	1.5
